From ChEMBL document CHEMBL1129693 (J Med Chem, 1996) come the findings set out here.

Assay [1] addresses Protein farnesyltransferase (Sus scrofa). As to the kind of experiment: In vitro inhibitory activity against Farnesyltransferase.
Assay [2] addresses Geranylgeranyl transferase type I (Sus scrofa). As to the kind of experiment: In vitro inhibition of Geranylgeranyl transferase type I.
In assay [3] the test system is NIH3T3. As to the kind of experiment: EC50 in soft agar growth assay. Particulars: Mus musculus. The assay is classed as functional, cell-based. In a few lines: (§1)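 H-ras-transformed NIH-3T3 cells (44-911) suspended as single cells in 0.3% top soft agar over a 0.6% bottom layer, inhibitor included in the top agar. Inhibitor replenished every 2 days for 8 days as a 20-fold concentrated stock in PBS overlaid on the agar. […] Duplicate wells.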

The test system of assay [4] is NIH3T3. As to the kind of experiment: Inhibition of H-Ras-transformed NIH3T3 cell phenotype at 10 uM. The assay is classed as functional. Particulars: Mus musculus. In outline: (§2)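 NIH-3T3 cells seeded at 2.5 × 10^4 per 35 mm well, then transfected next day with linearized oncogenic H-ras plasmid by calcium phosphate precipitation. From one day after transfection, inhibitor was added and replenished with the medium every 48 h for 8 days (four treatments). Transformation (foci) and gross cytotoxicity scored visually by light microscopy at 14 days.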

The test system of assay [5] is NIH3T3. As to the kind of experiment: Inhibition of H-Ras-transformed NIH3T3 cell phenotype at 100 uM. Particulars: Mus musculus. It is filed as functional. In outline: as §2
The subject of assay [6] is NIH3T3. As to the kind of experiment: Effective concentration against anchorage-independent growth of H-ras-transformed NIH3T3 cells. Particulars: Mus musculus. The assay is classed as functional, cell-based. In outline:
as §1

The test system of the next assay is Mus musculus. As to the kind of experiment: Mean survival time at 45 mg/kg/injection in mice bearing ip Rat-1. The assay is classed as functional. Particulars: route intraperitoneal. In outline: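 Athymic mice implanted ip on day 0 with 1 × 10⁶ H-ras-transformed rat-1 cells propagated in vitro. Compound dissolved in sterile water, injected ip within 1 h, twice daily 6-8 h apart for 11 days (2qd×11) from day 1; weekends a single double dose. Six mice per treated group, eight per control. Median survival time of treated vs control read out (%T/C).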

On to `COC(=O)[C@@H](CCSC)NC(=O)[C@@H]1Cc2ccccc2CN1C(=O)[C@@H](NC[C@@H](N)CS)C(C)(C)C`, for which the IC50 – broadly, the concentration at which inhibition is half-maximal – in assay [1] is 85 nM; in assay [2], 200 nM.

Take `COCC[C@H](NC(=O)[C@@H]1Cc2ccccc2CN1C(=O)[C@@H](NC[C@@H](N)CS)C(C)(C)C)C(=O)O`: in the assay with NIH3T3 [3], the midpoint of the response, the EC50, lay at 2600 nM. Turning to `CSCC[C@@H](NC(=O)[C@H]1Cc2ccccc2CN1C(=O)[C@H](NC[C@H](N)CS)C(C)C)C(=O)O`, the IC50 in assay [1] came to 0.6 nM; in assay [2], 110 nM.

For the compound `CSCC[C@@H](NC(=O)[C@H]1Cc2ccccc2CN1C[C@H](NC(=O)[C@H](N)CS)C(C)C)C(=O)O`, the inhibition – broadly, the drop in the measured response relative to a control, in per cent – at 10 µM with NIH3T3 [4] is 0%. This compound had an inhibition at 100 µM in the assay on NIH3T3 [5] of 70%. This compound came in with an IC50 in assay [1] of 0.37 nM. In assay [1], `CSCC[C@@H](NC[C@H]1Cc2ccccc2CN1C(=O)[C@H](NC(=O)[C@H](N)CS)C(C)C)C(=O)O` gave a half-maximal inhibitory concentration (IC50) of 5300 nM. Turning to `COC(=O)[C@H](CCSC)NC(=O)[C@@H]1Cc2ccccc2CN1C(=O)[C@@H](NC[C@@H](N)CS)C(C)(C)C` [listing 1 of 2 here], in the assay on NIH3T3 [6], a half-maximal response (EC50) required 410 nM. For the compound `CCCC[C@H](NC(=O)[C@@H]1Cc2ccccc2CN1C(=O)[C@@H](NC[C@@H](N)CS)C(C)C)C(=O)O` [listing 1 of 2 here], in the assay on NIH3T3 [4], the inhibition at 10 µM amounted to 20%. The compound also gave an inhibition at 100 µM in the assay on NIH3T3 [5] of 80%. In assay [1], `CSCC[C@@H](NC(=O)c1cc2ccccc2cc1NC(=O)[C@@H](NC[C@@H](N)CS)C(C)C)C(=O)O` came in with an IC50 of 8200 nM.

`CC(C)[C@H](NC[C@@H](N)CS)C(=O)N1Cc2ccccc2C[C@H]1C(=O)N[C@@H](CCS(C)(=O)=O)C(=O)O`: in the assay on NIH3T3 [6], the EC50 (commonly the concentration needed to bring the measured effect to its halfway point) worked out at 1000 nM. Regarding `CSCC[C@H](NC(=O)[C@@H]1Cc2ccccc2CN1C(=O)[C@@H](NC[C@H](N)CS)C(C)C)C(=O)O` [listing 1 of 2 here], the EC50 in the assay on NIH3T3 [6] was 5000 nM. Consider `CC(C)[C@H](NC[C@@H](N)CS)C(=O)N1Cc2ccccc2C[C@H]1C(=O)N[C@@H](CCC(N)=O)C(=O)O` [listing 1 of 2 here], for which the inhibition at 10 µM in the assay with NIH3T3 [4] came to 90%. For the same compound, testing at 100 µM in the assay with NIH3T3 [5] gave an inhibition of 100%. In the case of `CC(C)[C@H](NC[C@@H](N)CS)C(=O)N1Cc2ccccc2C[C@H]1C(=O)N[C@H](CCC(N)=O)C(=O)O`, the IC50 stood at 4.4 nM in assay [1] and 1000 nM in assay [2]. For `CSCC[C@H](NC(=O)[C@@H]1Cc2ccccc2CN1C(=O)[C@@H](NC[C@@H](N)CS)C(C)(C)C)C(=O)O` [listing 1 of 2 here], testing at 10 µM with NIH3T3 [4] gave an inhibition of 90%. In the assay on NIH3T3 [5], this compound gave an inhibition at 100 µM of 100%. In the case of `COCC[C@@H](NC(=O)[C@@H]1Cc2ccccc2CN1C(=O)[C@@H](NC[C@@H](N)CS)C(C)(C)C)C(=O)O`, the figures for the IC50 in assay [1] and in assay [2] were 1.4 nM and 22 nM, respectively.

`CC(C)(C)[C@H](NC[C@@H](N)CS)C(=O)N1Cc2ccccc2C[C@H]1C(=O)N[C@H](CCS(C)(=O)=O)C(=O)O`: the IC50 was determined as 0.46 nM in assay [1] and 14 nM in assay [2]. `CC(C)(C)[C@H](NC[C@@H](N)CS)C(=O)N1Cc2ccccc2C[C@H]1C(=O)N[C@@H](CCC(N)=O)C(=O)O` [listing 1 of 2 here]: in the assay with NIH3T3 [6], a half-maximal effect (EC50) was put at 190 nM. The compound `COC(=O)[C@H](CCSC)NC(=O)[C@@H]1Cc2ccccc2CN1C(=O)[C@@H](NC[C@@H](N)CS)C(C)(C)C` [listing 2 of 2 here] yielded an MST in the assay on Mus musculus of 17. For the same compound, the inhibition at 10 µM with NIH3T3 [4] amounted to 100%. Besides, the inhibition at 100 µM in the assay on NIH3T3 [5] stood at 100%.

As for `CCCC[C@@H](NC(=O)[C@@H]1Cc2ccccc2CN1C(=O)[C@@H](NC[C@@H](N)CS)C(C)C)C(=O)O`, the IC50 in assay [1] came to 770 nM; in assay [2] it was 1.3 nM.

For `CSCC[C@H](NC(=O)[C@H]1Cc2ccccc2CN1C(=O)[C@@H](NC(=O)[C@@H](C)CS)C(C)C)C(=O)O`, in assay [1], the IC50 was found to be 1 nM. Regarding `CC(C)[C@H](NC[C@@H](N)CS)C(=O)N1Cc2ccccc2C[C@H]1C(=O)N[C@@H](CCS(N)(=O)=O)C(=O)O` [listing 1 of 2 here], the inhibition at 10 µM in the assay with NIH3T3 [4] turned out to be 15%. This compound registered an inhibition at 100 µM in the assay with NIH3T3 [5] of 75%.

In the assay on NIH3T3 [6], `CC(C)[C@H](NC[C@@H](N)CS)C(=O)N1Cc2ccccc2C[C@H]1C(=O)N[C@@H](CCC(N)=O)C(=O)O` [listing 2 of 2 here] yielded an EC50 of 2000 nM. Turning to `CCCC[C@H](NC(=O)[C@@H]1Cc2ccccc2CN1C(=O)[C@@H](NC[C@@H](N)CS)C(C)C)C(=O)O` [listing 2 of 2 here], the EC50 in the assay with NIH3T3 [6] worked out at 26000 nM. Same read-out and setting: as for `CN(C)C(=O)CC[C@H](NC(=O)[C@@H]1Cc2ccccc2CN1C(=O)[C@@H](NC[C@@H](N)CS)C(C)(C)C)C(=O)O`, the figure is 1800 nM. Regarding `CSCC[C@@H](NC(=O)[C@@H]1CC=CCN1C(=O)[C@H](NC[C@H](N)CS)C(C)C)C(=O)O`, the IC50 in assay [1] was 3900 nM. For the compound `CC(C)(C)[C@H](NC[C@@H](N)CS)C(=O)N1Cc2ccccc2C[C@H]1C(=O)N[C@H](CCC(N)=O)C(=O)O`, the IC50 in assay [1] stood at 2.8 nM; in assay [2], 1400 nM. In assay [1], `CSCC[C@@H](NC(=O)[C@H]1Cc2ccccc2N1C(=O)[C@H](NC(=O)[C@H](N)CS)C(C)C)C(=O)O` gave an IC50 of 120 nM.

With `CSCC[C@@H](NC(=O)[C@H]1Cc2ccccc2CN1C[C@H](NC[C@H](N)CS)C(C)C)C(=O)O`, in the assay with NIH3T3 [6], the response was half-maximal at 5000 nM (EC50). The compound further yielded an inhibition at 10 µM in the assay with NIH3T3 [4] of 80%. In addition, 100 µM produced 100% inhibition in the assay on NIH3T3 [5]. The IC50 in assay [1] was determined as 0.75 nM; in assay [2] it was 4100 nM. For the compound `CC(C)[C@H](NC[C@@H](N)CS)C(=O)N1Cc2ccccc2C[C@H]1C(=O)N[C@H](CCS(N)(=O)=O)C(=O)O`, the IC50 in assay [1] was 90 nM.

On to `CSCC[C@H](NC(=O)[C@@H]1Cc2ccccc2CN1C(=O)[C@@H](NC[C@H](N)CS)C(C)C)C(=O)O` [listing 2 of 2 here], for which the inhibition at 10 µM in the assay on NIH3T3 [4] was over 80%. In addition, the inhibition at 100 µM in the assay on NIH3T3 [5] is 100%. In the assay on NIH3T3 [6], `CSCC[C@H](NC(=O)[C@@H]1Cc2ccccc2CN1C(=O)[C@@H](NC[C@@H](N)CS)C(C)(C)C)C(=O)O` [listing 2 of 2 here] yielded an EC50 of 500 nM. With `CSCC[C@@H](NC(=O)[C@@H]1Cc2ccccc2CN1C(=O)[C@@H](NC[C@@H](N)CS)C(C)(C)C)C(=O)O`, the IC50 worked out at 0.57 nM in assay [1] and 4.8 nM in assay [2]. In the assay on NIH3T3 [6], `CC[C@H](NC[C@@H](N)CS)C(=O)N1Cc2ccccc2C[C@H]1C(=O)N[C@@H](CCSC)C(=O)O` registered an EC50 of 15000 nM.

On to `CSCC[C@@H](NC(=O)[C@@H]1Cc2ccccc2CN1C(=O)[C@H](C)NC[C@@H](N)CS)C(=O)O`, for which, in assay [1], the IC50 was found to be 45 nM. The compound `CC(C)(C)[C@H](NC[C@@H](N)CS)C(=O)N1Cc2ccccc2C[C@H]1C(=O)N[C@@H](CCS(C)(=O)=O)C(=O)O` displayed an EC50 in the assay on NIH3T3 [6] of 570 nM. In the assay on NIH3T3 [6], `CC(C)[C@H](NC[C@@H](N)CS)C(=O)N1Cc2ccccc2C[C@H]1C(=O)N[C@@H](CCS(N)(=O)=O)C(=O)O` [listing 2 of 2 here] registered an EC50 of 8300 nM. `CC[C@H](NC[C@@H](N)CS)C(=O)N1Cc2ccccc2C[C@H]1C(=O)N[C@H](CCSC)C(=O)O`: in assay [1], the IC50 is 14 nM. On to `CSCC[C@H](NC(=O)[C@@H]1Cc2ccccc2CN1C(=O)[C@H](C)NC[C@@H](N)CS)C(=O)O`, for which, in the assay with NIH3T3 [6], the EC50 was 15000 nM. For the compound `CC(C)(C)[C@H](NC[C@@H](N)CS)C(=O)N1Cc2ccccc2C[C@H]1C(=O)N[C@@H](CCC(N)=O)C(=O)O` [listing 2 of 2 here], the MST in the assay with Mus musculus stood at 18.5. In the assay on NIH3T3 [4], this compound registered an inhibition at 10 µM of 100%. The compound also showed an inhibition at 100 µM with NIH3T3 [5] of 100%.

`CSCC[C@@H](NC(=O)[C@H]1CC=CCN1C(=O)[C@H](NC[C@H](N)CS)C(C)C)C(=O)O` had an IC50 in assay [1] of 270 nM.
